Fewer inactive variants are shown than the library holds. Some results are limits rather than exact numbers.

B1: tRNA (parent)
chain: GUUCCGUUGGCGUAAUGGUAACGCGUCUCCCUCCUAAGGAGAAGACUGCGGGUUCGAGUCCCGUACGGAACG

Variants of B1 are the subject of the data set. Kind of data set: yeast fitness relative to wild type (ratio to wild type); higher = fitter; tRNA-Arg(CCU), competitive growth, 37 C, YPD. The essentials: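 Start and end populations of a pooled competition were compared by 100-nucleotide paired-end sequencing of gene amplicons. The Saccharomyces cerevisiae strains carried tRNA-Arg(CCU) gene variants at the native genomic locus, synthesised with a 3% per-site mutation rate at 69 sites, and competed in YPD at 37°C for 24 hours in six parallel replicates. Darwinian fitness relative to wild type was based on the change in genotype frequencies. Genotypes required ≥ 100 starting reads, and estimates < 0.5 were set to 0.5.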
Turning to GUUCCGUUGGCGUAAUGGUAACGCGUCUCCCCCCUAAGGAGAAGACUGCGGGUUCGAGUCCCCUACGGAACG, the yeast fitness worked out at 0.759.
On to GUUCCGUUGGCGUAAUGGUAACGCGUCUCCCCCCUAAGGAGAAGACUGCGGGUUUGAGUCCUGUACGGAACG, for which the yeast fitness was determined as 0.653.
As to GUUCCGUUGGCGUAAUGGUAACGCGUCUCCCGGCUAAGGAGAAGACUGCGGGUUCGAGUCCCGUAUGGUACG, the yeast fitness was at most 0.5.
For GUUCCGUUGGCGUAAUGGUAACGCGUCUCCCGCCUAAGGAGCAGACUGCGGGUUCGAGUCCCGUACGGAACG, the yeast fitness amounted to 0.62.
For GUUCCGUUGGCGUAAUGGUAACGCGUCUCCCCCUUAAGGAGAAGACUGCGGGUUCGAGUCCCGUACGGAACG the value was 0.788; for GUUCCGUUGGCGUAAUGGUAACGCGUCUCCCGCUUAAGGAGAAGACUGCGGGUUCGGGUCCCGUACGGAACG, 0.561.
As for GUUCCGUUGGCGUAAUGGUAACGCGUCUCCCCCCCAAGGGGAAGACUGCGGGUUCGAGUCCCGUACGGAACG, the yeast fitness is at most 0.5.
GUUCCGUUGGCGUAAUGGUAACGCGUCUCCCCCCUAAGGAGAAGACUACGGGUUCGAGUCCCGUACGGAUCG: the yeast fitness was 0.783.
With GUUCCGUUGGCGUAAUGGUAACGCGUCUCCCCCCUAAGGAGAAGUCUGCGGAUUCGAGUCCCGUACGGAUCG, the yeast fitness was at most 0.5.
For GUUCCGUUGGCGUAAUGGUAACGCGUCUCCCCCCUAAGGAGAAGACUGCGGGUUCGAGUCCCGUACGGACCG the value was 0.991; for GUUCCGUUGGCGUAAUGGUAACGCGUCUCCCCCCUAAGGAGAAGACUGCGGGUUCGAGUCCCGUACGGAUCG, 0.935; for GUUCCGUUGGCGUAAUGGUAACGCGUCUCCCCCCUAAGGAGAAGACUGCGGGUCCGAGUCCCGUACGGAACG, 0.687.
Turning to GUUCCGUUGGCGUAAUGGUAACGCGUCUCCCGCCUAAGGAGGAGAUUGCGAGUUCGAGUCCCGUACGGAACG, the yeast fitness is at most 0.5.
Turning to GUUCCGUUGGCGUAAUGGUAACGCGUCUCCCCCCUAAGGACAAGACCGCGGGUUCGAGUCCCGUACGGAACG, the yeast fitness was determined as 0.592.
Consider GUUCCGUUGGCGUAAUGGUAACGCGUCUCCCGACUAAGGAGAAGACAGCGGGUUCGAGUCCUGUAGGGAACG, for which the yeast fitness is at most 0.5.
Take GUUCCGUUGGCGUAAUGGUAACGCGUCUCCCCCCUAAGGAGAAGACAGCGGGUUCGAGUCCCGUACGGAACG: the yeast fitness turned out to be 0.9.
For GUUCCGUUGGCGUAAUGGUAACGCGUCUCCCCCCUAAGCAGAAGACUGCCGGUUCGAGUCCCGUACGGAACG the value was at most 0.5; for GUUCCGUUGGCGUAAUGGUAACGCGUCUCCCCCCUAAGGAGAAGACUGUGGGUUCGAGUCCCGUGCGGAACG, 0.778; for GUUCCGUUGGCGUAAUGGUAACGCGUCUCCCCCCUAAGGAGAAGACUGUGGGUUCGAGUCCCGUCCGGAACG, 0.793.
Regarding GUUCCGUUGGCGUAAUGGUAACGCGUCUCCCGCCUAAGGAGAAGACUGCGGGUUCGCGUCCUGUACGGAACG, the yeast fitness was 0.555.
As to GUUCCGUUGGCGUAAUGGUAACGCGUCUCCCCCUUAAGGAGAACACUGCGGGUUCGAGUCCCGUACGGAACG, the yeast fitness was at most 0.5.
As for GUUCCGUUGGCGUAAUGGUAACGCGUCUCCCCCCUAAGGAGAAGACUGCGGAUUCGACUCCCGUACGGAACG, the yeast fitness was at most 0.5.
Regarding GUUCCGUUGGCGUAAUGGUAACGCGUCUCCCGUCUAGGGAGACGACUGCGGGUUCGAGUCCCGUACGGAACG, the yeast fitness was at most 0.5.
For the variant GUUCCGUUGGCGUAAUGGUAACGCGUCUCCCGUCUCAGGAGAAGACUGCGGGUUCUAGUCCCGUAAGGAACG, the yeast fitness was at most 0.5.
As to GUUCCGUUGGCGUAAUGGUAACGCGUCUCCCCCCUAAGGAGAACACUGCGGGUUCGAGUCCCGUACGGAACG, the yeast fitness stood at 0.842.
With GUUCCGUUGGCGUAAUGGUAACGCGUCUCCCCCCUAAGGAGAAGACUGCGGGUUCGAAUCCUGUACGGCACG, the yeast fitness was determined as 0.716.
With GUUCCGUUGGCGUAAUGGUAACGCGUCUCCCCCCUAACGAGAAGACUGCGGGUUCGAGUCCCGUACGCAACG, the yeast fitness was at most 0.5.
With GUUCCGUUGGCGUAAUGGUAACGCGUCUCCCGGCUAAGGAGAAGACUGCAGGGUCGAGUCCCGUACGGGCCG, the yeast fitness is at most 0.5.
With GUUCCGUUGGCGUAAUGGUAACGCGUCUCCCGCCUAAGGAGGAGACUGCGGGUUCGAAUCUCGUACGGAGCG, the yeast fitness was at most 0.5.
Take GUUCCGUUGGCGUAAUGGUAACGCGUCUCCCGCCUAAGGAGAAGGCCGUGGGUUCGAGUCCCGUACGGAUCG: the yeast fitness is at most 0.5.
In the case of GUUCCGUUGGCGUAAUGGUAACGCGUCUCCCCCCUAAGGAGAAGUCUGCGGGUUCGAGUCCCGUACAGAACG, the yeast fitness is at most 0.5.
For GUUCCGUUGGCGUAAUGGUAACGCGUCUCCCGCCUAAGGAGAAGGCUGCGGGUUCGAGUCCCGUACGGUACG, the yeast fitness amounted to 0.553.
Regarding GUUCCGUUGGCGUAAUGGUAACGCGUCUCCCCCCUAAGGACAAGACUGCGGGUUCGAGUCCCGUACGGAACG, the yeast fitness amounted to 0.931.
Turning to GUUCCGUUGGCGUAAUGGUAACGCGUCUCCCCCCUAAGGAGAAGACUGCGGCUUCGAGUCCCGUACGGAACG, the yeast fitness was 0.602.
The value for GUUCCGUUGGCGUAAUGGUAACGCGUCUCCCCCCCAAGGAGAAGACUGGGGGUUCGAGUCCCGUACGGAACG was 0.545; that for GUUCCGUUGGCGUAAUGGUAACGCGUCUCCCCCCUAAGGAGAAGACUGCGGGUUCGAGUCCCGAACGGAACG was 0.789.
On to GUUCCGUUGGCGUAAUGGUAACGCGUCUCCCCCCUAAGGAGAAGACUGCGGGUUCGAAUCCCGUACGGAACG, for which the yeast fitness was determined as 0.798.
Take GUUCCGUUGGCGUAAUGGUAACGCGUCUCCCGCCUAAGGAGAAGACUGCGGGUUCGAGUCCCGUACGGAACG: the yeast fitness came to 0.664.
As for GUUCCGUUGGCGUAAUGGUAACGCGUCUCCCGCCUAAGGUGAAGACUGCGGGUUCGAGACCCGUACGGAACG, the yeast fitness was at most 0.5.
The value for GUUCCGUUGGCGUAAUGGUAACGCGUCUCCCGCCUAAGGCGAAGACUGCGGGUUCGAGUCCCGUACGGAACG was 0.692; that for GUUCCGUUGGCGUAAUGGUAACGCGUCUCCCGCCUAAGGUGAAGACUGCGGGUUCGAGUCCCGUACGGAACG was 0.624.
Regarding GUUCCGUUGGCGUAAUGGUAACGCGUCUCCCCCCUAAGGAGAAGACUCUGGGUUCGAGUCCCGUACGGAACG, the yeast fitness amounted to 0.635.
Turning to GUUCCGUUGGCGUAAUGGUAACGCGUCUCCCCCCUAAGGAGAAGAGUGCGGCUUCGAGUCCCGUACGCAACG, the yeast fitness is at most 0.5.
As for GUUCCGUUGGCGUAAUGGUAACGCGUCUCCCCCCUAAGGAGAAGAGUGCGGGUUCGAGCCCCCUACGCAACG, the yeast fitness was at most 0.5.
GUUCCGUUGGCGUAAUGGUAACGCGUCUCCCCCCUAAGGAGAAGACUGCGGGUUCGAGUCCCGUAAGGAACG: the yeast fitness was 0.702.
Regarding GUUCCGUUGGCGUAAUGGUAACGCGUCUCCCCUCUAAGGAGUAGACUGCGGGUUCGGGUCCCGUACGGAACG, the yeast fitness was at most 0.5.
For the variant GUUCCGUUGGCGUAAUGGUAACGCGUCUCCCGCCUAAGGAGAAGACUGCGGGUUCGAGUCCCGUACGGCACG, the yeast fitness came out at 0.848.
GUUCCGUUGGCGUAAUGGUAACGCGUCUCCCCCUUAAGGAGAAGACUGCGGGAUCGAGUCCCGUAUGGAACG: the yeast fitness is at most 0.5.
The value for GUUCCGUUGGCGUAAUGGUAACGCGUCUCCCCCCUAAGGAGAAGUGUGCGGGUUCGAGUCCCGUACGGCACG was at most 0.5; that for GUUCCGUUGGCGUAAUGGUAACGCGUCUCCCCCCUAAGGAGAAGACUGCGGGUUCCAGUCCCGUACGGAACG was 0.676; that for GUUCCGUUGGCGUAAUGGUAACGCGUCUCCCCCCUAAGGAGAAGACUCCGGGUUCGAGUCCCGUACGGAACG was 0.862.
On to GUUCCGUUGGCGUAAUGGUAACGCGUCUCCCCCCUAAGGAGAAGACUACGGGUUCGAGUCCCGUACGGAACG, for which the yeast fitness stood at 0.76.
As to GUUCCGUUGGCGUAAUGGUAACGCGUCUCCCCCCAAAGGAGAAGACCGCGGGUUCGAGUCCCGUACGGAACG, the yeast fitness was at most 0.5.
As for GUUCCGUUGGCGUAAUGGUAACGCGUCUCCCGCCUAAGGAGAAGACUGCGGGUUCGUGUCCCGUACGGAACG, the yeast fitness came out at 0.527.
As to GUUCCGUUGGCGUAAUGGUAACGCGUCUCCCCCCUAAGGAGAAGACUGCGGGUUCGAGUGCCGUACGGAACG, the yeast fitness was determined as 0.552.
Turning to GUUCCGUUGGCGUAAUGGUAACGCGUCUCCCCCUUAAGGAGAAGUCUGCGGGUUCGAGUCCCGUACGGAACG, the yeast fitness turned out to be 0.662.
Regarding GUUCCGUUGGCGUAAUGGUAACGCGUCUCCCCCCUAACGAGAAGACUGCAGGUUCGAGUCCCGUACGGAGCG, the yeast fitness is at most 0.5.
As to GUUCCGUUGGCGUAAUGGUAACGCGUCUCCCGGCUAAGGAGAAGACUGCGGGUUCGAGUCCCGUACGGAGCG, the yeast fitness is at most 0.5.
For GUUCCGUUGGCGUAAUGGUAACGCGUCUCCCCCCUAAGUAGAAGACUGCGGGUUCGAGUCCCGUACGGAACG, the yeast fitness stood at 0.911.
As for GUUCCGUUGGCGUAAUGGUAACGCGUCUCCCCCCUAAGAAGAAGACUGCGGGUUCGAGUCCCGUACGGAACG, the yeast fitness stood at 0.928.
Take GUUCCGUUGGCGUAAUGGUAACGCGUCUCCCCCCUAAGGAGAAGACUGUCGGUUCGAGUCCCGUACGGAACG: the yeast fitness was 0.638.
On to GUUCCGUUGGCGUAAUGGUAACGCGUCUCCCGCCUAAGGAGGAGACUGCGGGUUCGAGUCUCGUACGGAACG, for which the yeast fitness is at most 0.5.
Take GUUCCGUUGGCGUAAUGGUAACGCGUCUCCCCCCUAAGGAGAAGAAUGCGGGUUCGAGUCCCGUACGGAACG: the yeast fitness was 0.88.
The value for GUUCCGUUGGCGUAAUGGUAACGCGUCUCCCCCCUAAGGAGAAGACUGCGGGUUCGGGUCCCGUACGGAACG was 0.861.
With GUUCCGUUGGCGUAAUGGUAACGCGUCUCCCCCCUAAGGAGAAGACUGCGGGUUUGAGUCCCGUACGGCACG, the yeast fitness amounted to 0.63.
As to GUUCCGUUGGCGUAAUGGUAACGCGUCUCCCCACUAAGGAGAAGACUGCGGGUUCGAGUCCCGUACGGAACG, the yeast fitness is 0.628.
Consider GUUCCGUUGGCGUAAUGGUAACGCGUCUCCCCCCUAAGGAGAAGACUGCGGGUUAGAGUCCCGUACGGAACG, for which the yeast fitness amounted to 0.632.
Consider GUUCCGUUGGCGUAAUGGUAACGCGUCUCCCCCCUAAGGAGAAGACUGCGGGUUUGAGUCCCGUACGGAACG, for which the yeast fitness was found to be 0.651.
For GUUCCGUUGGCGUAAUGGUAACGCGUCUCCCCCCUAACGAGAAGACUGCGGCUUCGAGUCCCGUACGGAACG, the yeast fitness was at most 0.5.
For the variant GUUCCGUUGGCGUAAUGGUAACGCGUCUCCCCUCUAAGGAGAAGACUGCGGGUUCGAGUCCUGUGCGGAACG, the yeast fitness came out at 0.58.
The value for GUUCCGUUGGCGUAAUGGUAACGCGUCUCCCGCCUAAGGAGAAGAAUGCGGGUUCGAGUCCCGUAUGGAACG was 0.538; that for GUUCCGUUGGCGUAAUGGUAACGCGUCUCCCCCCUAAGGAGAAGACUGCGAGUUCGAGUCCCGUACGGAUCG was 0.868; that for GUUCCGUUGGCGUAAUGGUAACGCGUCUCCCCCCUAAGGAGAAGACUGCGGGUUCGAGUCCCGUACCGAACG was 0.9.
In the case of GUUCCGUUGGCGUAAUGGUAACGCGUCUCCCCCCUAAGGAGAAGACUGGGGGUUCGAGUCCCGUACGGAACG, the yeast fitness amounted to 1.02.
Turning to GUUCCGUUGGCGUAAUGGUAACGCGUCUCCCCCCUAAGGAGAAGACUGAGGGUUCGAGUCCCGUACGGAACG, the yeast fitness was 0.692.

The record behind these values is the RNAGym collection of RNA variant scans (doi:10.1126/science.aae0568).
